Experimental data taken from ChEMBL document CHEMBL3632613, “Pharmacokinetic, pharmacodynamic and metabolic characterization of a brain retentive microtubule (MT)-stabilizing triazolopyrimidine” (Bioorg Med Chem Lett, 2015).
The source made the active and inactive calls. No cut-off for these calls is given here.

Key:
[1] = Retention time of the compound in mouse liver microsomes by LC-MS/MS method; assay type: ADME
Brain [2] = test: Drug level in rat brain at 5 mg/kg, ip administered as two repeated doses separated by 4 hrs interval; assay type: ADME, organism-based; details: in vivo
Brain [3] = test: Drug level in rat brain at 5 mg/kg, ip administered as single dose after 4 hrs; assay type: ADME, organism-based; details: in vivo
QBI293 [4] = test: Stabilization of microtubule in human QBI293 cells assessed as increase in acetylated alpha-tubulin up to 1 uM incubated for 4 hrs; assay type: cell-based
Mus musculus = test: In-vivo stabilization of microtubule in normal mouse assessed as increase in acetylated alpha-tubulin at 5 mg/kg, ip administered as two doses after 1 day; assay type: functional, organism-based
Plasma [5] = test: Drug metabolism in mouse plasma assessed as formation of (S)-3-(4-(5-chloro-7-((1,1,1-trifluoropropan-2-yl)amino)-[1,2,4]triazolo[1,5-a]pyrimidin-6-yl)-3,5-difluorophenoxy)propanoic acid at 5 mg/kg, ip; details: in vivo
Plasma [6] = test: Drug metabolism in mouse plasma assessed as formation of (S)-4-(5-chloro-7-((1,1,1-trifluoropropan-2-yl)amino)-[1,2,4]triazolo[1,5-a]pyrimidin-6-yl)-3,5-difluorophenol at 5 mg/kg, ip; details: in vivo
QBI293 [7] = test: Cytotoxic activity against human QBI293 cells assessed as reduction in cel viability incubated for 24 hrs by alamar blue assay; assay type: functional, cell-based
Outline: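 QBI293 cells seeded 10,000/well, grown overnight at 37°C, 5% CO2, then exposed in triplicate to a nM–µM range (diluted from 20 mM DMSO stocks; 0.25% DMSO vehicle as 0% toxicity, 100 µM tubercidin as 100%) for 18 h. Alamar Blue was then added at 10% of well volume for another 6 h. Fluorescence read at ex 550/em 590 nm. Percent cytotoxicity was derived from RFUs.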

[8] = Half life in rat brain at 5 mg/kg, ip; assay type: ADME, organism-based
[9] = Half life in rat plasma at 5 mg/kg, ip; assay type: ADME, organism-based
Plasma [10] = test: Drug level in mouse plasma treated with at 5 mg/kg, ip cmpound-4 assessed as compound formation; details: in vivo

| Retention_time [1] | Drug uptake (Brain [2]) | Drug uptake (Brain [3]) | Drug metabolism (Plasma [5]) | Drug metabolism (Plasma [6]) | half-life [8] | half-life [9] | Drug metabolism (Plasma [10]) | SMILES | inhibition (QBI293 [4]) | Activity (Mus musculus) | Activity (QBI293 [7]) |
| --- | --- | --- | --- | --- | --- | --- | --- | --- | --- | --- | --- |
| 6.91 min | Active | Active | metabolite_detected | metabolite_detected | 7 h | 2.5 h |  | C[C@H](Nc1c(-c2c(F)cc(OCCCO)cc2F)c(Cl)nc2ncnn12)C(F)(F)F | Active | Active | Active |
| 6.73 min |  |  |  |  |  |  | metabolite_detected | C[C@H](Nc1c(-c2c(F)cc(O)cc2F)c(Cl)nc2ncnn12)C(F)(F)F | inactive |  | inactive |
| 6.9 min |  |  |  |  |  |  | metabolite_detected | C[C@H](Nc1c(-c2c(F)cc(OCCC(=O)O)cc2F)c(Cl)nc2ncnn12)C(F)(F)F | inactive |  | inactive |
